Data taken from ChEMBL document CHEMBL4765412, “(±)-trans-2-phenyl-2,3-dihydrobenzofurans as leishmanicidal agents: Synthesis, in vitro evaluation and SAR analysis” (Eur J Med Chem, 2020).

What was measured:
[1] = system: L6; assay: Cytotoxicity against rat L6 cells assessed as reduction in cell viability incubated for 70 hrs by resazurin staining based inverted microscopic analysis; conditions: L6, 70 h
Outline: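 Rat L-6 skeletal myoblast line; racemates tested unless stated.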

[2] = system: Leishmania donovani; assay: Antileishmanial activity against Leishmania donovani MHOM/ET/67/L82 amastigotes assessed as growth inhibition incubated for 70 hrs by resazurin based inverted microscopic analysis; assay type: functional, organism-based; conditions: Leishmania donovani, MHOM/ET/67/L82, 70 h
Outline: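 Axenic L. donovani amastigotes (MHOM/ET/67/L82); racemates tested unless stated; miltefosine as positive control. Some values come from a separate run and were rescaled by that run's relative miltefosine IC50.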

[3] = Selectivity index, ratio of IC50 for cytotoxicity against rat L6 cells to IC50 for antileishmanial activity against Leishmania donovani MHOM/ET/67/L82 amastigotes; assay type: toxicity, cell-based; conditions: read-out: Ratio IC50

Row | Compound | IC50 [1] | IC50 [2] | selectivity ratio [3]
1 | CC(C)NC(=O)/C=C/c1cc(O)c2c(c1)[C@H](C(=O)NC(C)C)[C@@H](c1ccc(O)c(O)c1)O2 (racemic) | 55.5 µM | 82.3 µM | 0.7
2 | C[C@H]1c2cc(/C=C/C(=O)O)ccc2O[C@@H]1c1ccc(O)cc1 (racemic) | 73.9 µM | 5.64 µM | 13.1
3 | COc1cc([C@H]2Oc3ccc(Br)cc3[C@@H]2CO)c(Br)cc1O (racemic) | 40.6 µM | 10.7 µM | 3.8
4 | COc1cc(Br)c([C@H]2Oc3ccc(Br)cc3[C@@H]2CO)cc1OC (racemic) | 21 µM | 11.4 µM | 1.8
5 | COc1cc([C@H]2Oc3ccc(Cl)cc3[C@@H]2C)cc(Cl)c1O (racemic) | 64.2 µM | 13.4 µM | 4.8
6 | OC[C@H]1c2ccccc2O[C@@H]1c1ccc(O)cc1 (racemic) | 217 µM | 158 µM | 1.4
7 | COc1ccc([C@H]2Oc3ccc(/C=C/C(=O)OC(C)(C)C)cc3[C@@H]2CO)cc1OC (racemic) | 22.9 µM | 10.7 µM | 2.1
8 | CC(C)(C)CC(=O)/C=C/c1cc(O)c2c(c1)[C@H](C(=O)CC(C)(C)C)[C@@H](c1ccc(O)c(O)c1)O2 (racemic) | 2.45 µM | 3.42 µM | 0.7
9 | COc1cc([C@H]2Oc3ccc(Br)cc3[C@@H]2CO)cc(Br)c1O (racemic) | 45.4 µM | 12.1 µM | 3.8
10 | COc1cc([C@H]2Oc3ccc(Br)cc3[C@@H]2C)c(Br)cc1O (racemic) | 18.2 µM | 15 µM | 1.2
11 | COc1cc([C@H]2Oc3c(OC)cc(/C=C/C(=O)NC(C)C)cc3[C@@H]2C(=O)NC(C)C)ccc1O (racemic) | 77.2 µM | 53.6 µM | 1.4
12 | COc1cc([C@H]2Oc3ccc(Br)cc3[C@@H]2C)ccc1O (racemic) | 13.1 µM | 24.8 µM | 0.5
13 | COc1ccc([C@H]2Oc3ccc(C=O)cc3[C@@H]2C)cc1 (racemic) | 43.8 µM | 30.5 µM | 1.4
14 | CC(=O)OC[C@H]1c2cc(Br)ccc2O[C@@H]1c1ccc(O)cc1 (racemic) | 55.5 µM | 13.7 µM | 4
15 | C[C@H]1c2cc(Br)ccc2O[C@@H]1c1ccc(O)cc1 (racemic) | 56.6 µM | 32.5 µM | 1.7
16 | COc1ccc([C@H]2Oc3ccccc3[C@@H]2COC(C)=O)cc1 (racemic) | 43.9 µM | 58.4 µM | 0.8
17 | CC(=O)Oc1ccc([C@H]2Oc3ccc(/C=C/C(=O)OC(C)(C)C)cc3[C@@H]2C(=O)OC(C)(C)C)cc1 (racemic) | 11.8 µM | 2.06 µM | 5.7
18 | COc1cc([C@H]2Oc3c(OC)cc(/C=C/C(=O)NCCO)cc3[C@@H]2C(=O)NCCO)ccc1O (racemic) | 212 µM | 212 µM | 1
19 | CC(C)CC(=O)/C=C/c1cc(O)c2c(c1)[C@H](C(=O)CC(C)C)[C@@H](c1ccc(O)c(O)c1)O2 (racemic) | 5 µM | 4.42 µM | 1.1
20 | CC(C)(C)OC(=O)/C=C/c1ccc2c(c1)[C@H](CO)[C@@H](c1ccc(O)cc1)O2 (racemic) | 33.8 µM | 17.1 µM | 2
21 | COc1cc([C@H]2Oc3ccccc3[C@@H]2C)cc(I)c1O (racemic) | 46.9 µM | 13.4 µM | 3.5
22 | OC[C@H]1c2cc(Br)ccc2O[C@@H]1c1ccc(O)c(O)c1 (racemic) | 3.93 µM | 17.8 µM | 0.2

Row | Compound | IC50 [1] | IC50 [2] | selectivity ratio [3]
23 | COc1cc([C@H]2Oc3ccc(Cl)cc3[C@@H]2C)ccc1O (racemic) | 55.4 µM | 16.1 µM | 3.4
24 | OC[C@H]1c2ccccc2O[C@@H]1c1ccc(O)c(Br)c1 (racemic) | 115 µM | 43.8 µM | 2.6
25 | COc1ccc([C@H]2Oc3ccc(Br)cc3[C@@H]2C)cc1Br (racemic) | 39.7 µM | 29.7 µM | 1.3
26 | OC[C@H]1c2cc(Br)ccc2O[C@@H]1c1ccc(O)c(Br)c1 (racemic) | 64.8 µM | 21.8 µM | 3
27 | COc1cc([C@H]2Oc3ccc(Br)cc3[C@@H]2C)cc(Br)c1O (racemic) | 44.8 µM | 17.2 µM | 2.6
28 | CCCNC(=O)/C=C/c1cc(OC)c2c(c1)[C@H](C(=O)NCCC)[C@@H](c1ccc(O)c(OC)c1)O2 (racemic) | 73.8 µM | 8.88 µM | 8.3
29 | COc1cc([C@H]2Oc3ccccc3[C@@H]2C)ccc1O (racemic) | 84.4 µM | 59 µM | 1.4
30 | COc1ccc([C@H]2Oc3ccccc3[C@@H]2CO)cc1OC (racemic) | 53.7 µM | 136 µM | 0.4
31 | COc1ccc([C@H]2Oc3ccccc3[C@@H]2C)cc1 (racemic) | 154 µM | 99.9 µM | 1.6
32 | OC[C@H]1c2cc(Br)ccc2O[C@@H]1c1ccc(O)cc1 (racemic) | 22 µM | 18.8 µM | 1.2
33 | COc1ccc([C@H]2Oc3ccc(/C=C/C(=O)OC(C)(C)C)cc3[C@@H]2C)cc1 (racemic) | 40.1 µM | 4.01 µM | 10
34 | COc1cc([C@H]2Oc3c(OC)cc(/C=C/C(=O)O)cc3[C@@H]2C(=O)O)ccc1O (racemic) | 259 µM | 6.89 µM | 37.6
35 | COc1cc([C@H]2Oc3ccc(Br)cc3[C@@H]2CO)ccc1O (racemic) | 32.3 µM | 30.5 µM | 1.1
36 | COc1cc([C@H]2Oc3ccccc3[C@@H]2CO)ccc1O (racemic) | 58 µM | 185 µM | 0.3
37 | COc1ccc([C@H]2Oc3ccc(Br)cc3[C@@H]2C)cc1 (racemic) | 60.3 µM | 31.8 µM | 1.9
38 | COc1ccc([C@H]2Oc3ccc(Br)cc3[C@@H]2CO)cc1OC (racemic) | 21.2 µM | 33.8 µM | 0.6
39 | OC[C@H]1c2ccccc2O[C@@H]1c1ccccc1Br (racemic) | 25.4 µM | 21.7 µM | 1.2
40 | COc1ccc([C@H]2Oc3ccccc3[C@@H]2CO)cc1 (racemic) | 43.6 µM | 70.3 µM | 0.6
41 | COc1cc([C@H]2Oc3c(OC)cc(/C=C/C(=O)CC(C)C)cc3[C@@H]2C(=O)CC(C)C)ccc1O (racemic) | 5.29 µM | 3.81 µM | 1.4
42 | CC(C)(C)OC(=O)/C=C/c1ccc2c(c1)[C@H](C(=O)OC(C)(C)C)[C@@H](c1ccc(OC(C)(C)C)cc1)O2 (racemic) | 202 µM | 13.1 µM | 15.5
43 | COc1ccc([C@H]2Oc3ccc(/C=C/C(C)=O)cc3[C@@H]2C)cc1 (racemic) | 9.35 µM | 17.4 µM | 0.5
44 | OC[C@H]1c2ccccc2O[C@@H]1c1cc(Br)c(O)c(Br)c1 (racemic) | 109 µM | 10.1 µM | 10.8
